Data set [1] concerns the target T1, 4-diphosphocytidyl-2-C-methyl-D-erythritol kinase (Escherichia coli (strain K12), UniProt P62615).
T1 sequence (P62615 whole entry): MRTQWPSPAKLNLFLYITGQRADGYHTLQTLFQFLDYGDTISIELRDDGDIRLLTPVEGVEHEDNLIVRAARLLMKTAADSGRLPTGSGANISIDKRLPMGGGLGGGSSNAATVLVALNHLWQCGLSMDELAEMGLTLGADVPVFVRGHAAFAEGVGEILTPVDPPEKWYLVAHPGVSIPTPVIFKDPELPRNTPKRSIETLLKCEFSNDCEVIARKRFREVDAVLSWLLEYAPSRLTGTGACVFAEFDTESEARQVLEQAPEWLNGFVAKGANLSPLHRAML
As to the kind of experiment: Inhibition of IspE expressed in Escherichia coli incubated for 30 mins by microplate reader assay.

In data set [2] the test system is Escherichia coli. As to the kind of experiment: Antimicrobial activity against Escherichia coli K-12 mutant assessed as growth inhibition at 100 uM in presence of polymyxin B nonapeptide relative to control. It counts as functional.
Data set [3] can be described thus: Inhibition of PK/LDH (unknown origin). In outline: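 Counter-screen of the auxiliary enzymes: 1 mM ADP, 2 mM PEP, 1 mM NADH, PK and LDH (0.05 U/mL each), 10 mM MgCl2, 200 mM KCl, 10 mM DTT in 100 mM Tris-HCl pH 7.6. Compound added from DMSO. NADH decrease monitored photometrically at room temperature for 30 min.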
A short description of data set [4]: Inhibition of IspE in Plasmodium falciparum incubated for 30 mins by microplate reader assay. In outline:
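P. falciparum IspE with C-terminal His6, expressed in E. coli XL1 and purified by Ni2+ chelating chromatography and then G-25 gel filtration. Coupled PK/LDH assay with 1.0 mM CDP-ME in 100 mM Tris-HCl pH 7.6 plus MgCl2, KCl, DTT, NADH, PEP, ATP, PK and LDH. Compound added from DMSO. Read photometrically at room temperature for 30 min.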

For data set [5], the system named is Escherichia coli. As to the kind of experiment: Antimicrobial activity against Escherichia coli harboring delta tolC mutant assessed as growth inhibition at 50 uM relative to control. It counts as functional. In outline:
(§1)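 E. coli K12 wild-type and its ΔtolC and ΔacrB efflux mutants were used. Percentage growth inhibition was taken at 100 μM, or at 25 or 50 μM where compound solubility limited the top concentration, when no MIC could be determined.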

In data set [6] the test system is Escherichia coli. As to the kind of experiment: Antimicrobial activity against Escherichia coli harboring deltaACRB mutant assessed as growth inhibition at 25 uM relative to control. Type of data set: functional. In outline: as §1
In data set [7] the test system is Escherichia coli. As to the kind of experiment: Antimicrobial activity against Escherichia coli harboring delta tolC mutant assessed as growth inhibition at 25 uM relative to control. Type of data set: functional. In outline: as §1
In data set [8] the test system is Staphylococcus aureus. As to the kind of experiment: Antimicrobial activity against Staphylococcus aureus subsp. aureus str. Newman assessed as growth inhibition at 25 uM relative to control. Type of data set: functional. In outline: (§2)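 Broth growth assay with E. coli BL21(DE3)omp8 (porin-[…]), E. coli D22 or S. aureus Newman. Percent growth inhibition was measured at 100 μM, or at a lower concentration where compound solubility limited it, whenever no MIC could be determined.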

Data set [9] concerns Escherichia coli. As to the kind of experiment: Antimicrobial activity against Escherichia coli D22 assessed as growth inhibition at 25 uM relative to control. Type of data set: functional. In outline:
as §2

Data set [10] has as its system Escherichia coli. As to the kind of experiment: Antimicrobial activity against Escherichia coli BL21 (DE3) assessed as growth inhibition at 25 uM relative to control. It counts as functional. In outline: as §2
The test system of data set [11] is HepG2. As to the kind of experiment: Cytotoxicity against human HepG2 cells at 25 uM after 72 hrs by MTT assay. Type of data set: functional. (In general: Formazan colour is commonly taken as a measure of viable cells.)
Data set [12] has as its system Plasmodium falciparum. As to the kind of experiment: Antiplasmodial activity against Plasmodium falciparum NF54 infected in human erythrocyte assessed as reduction in [3H]hypoxanthine incorporation incubated for 24 hrs by beta liquid scintillation counter analysis. It counts as functional. In outline:
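Compounds (DMSO stocks) were titrated in duplicate over a 64-fold range at 1.25% haematocrit and 0.3% parasitaemia for 48 h. [3H]hypoxanthine (0.25 μCi/well) was then added for 24 h and incorporation counted by scintillation. Results are % of untreated control, with IC50 by linear interpolation.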

In data set [13] the test system is Escherichia coli. As to the kind of experiment: Antimicrobial activity against Escherichia coli D22 assessed as growth inhibition at 100 uM relative to control. Type of data set: functional. In outline: as §2
Data set [14] has as its system Escherichia coli. As to the kind of experiment: Antimicrobial activity against Escherichia coli harboring deltaACRB mutant assessed as growth inhibition at 100 uM relative to control. It counts as functional. In outline:
as §1

The test system of data set [15] is Escherichia coli. As to the kind of experiment: Antimicrobial activity against Escherichia coli K-12 mutant assessed as growth inhibition at 100 uM relative to control. It counts as functional. In outline:
as §1

The subject of data set [16] is Escherichia coli. As to the kind of experiment: Antimicrobial activity against Escherichia coli harboring delta tolC mutant assessed as growth inhibition at 100 uM relative to control. Type of data set: functional. In outline:
as §1

The subject of data set [17] is Staphylococcus aureus. As to the kind of experiment: Antimicrobial activity against Staphylococcus aureus subsp. aureus str. Newman assessed as growth inhibition at 100 uM relative to control. It counts as functional. In outline:
as §2

Data set [18] deals with HepG2. As to the kind of experiment: Cytotoxicity against human HepG2 cells at 100 uM after 72 hrs by MTT assay. Type of data set: functional.
In data set [19] the test system is Escherichia coli. As to the kind of experiment: Antimicrobial activity against Escherichia coli BL21 (DE3) assessed as growth inhibition at 100 uM relative to control. It counts as functional. In outline: as §2
In data set [20] the test system is HepG2. As to the kind of experiment: Cytotoxicity against human HepG2 cells at 50 uM after 72 hrs by MTT assay. Type of data set: functional.
In data set [21] the test system is Staphylococcus aureus. As to the kind of experiment: Antimicrobial activity against Staphylococcus aureus subsp. aureus str. Newman assessed as growth inhibition at 50 uM relative to control. It counts as functional. In outline:
as §2

For data set [22], the system named is Escherichia coli. As to the kind of experiment: Antimicrobial activity against Escherichia coli D22 assessed as growth inhibition at 50 uM relative to control. It counts as functional. In outline: as §2
The test system of data set [23] is Escherichia coli. As to the kind of experiment: Antimicrobial activity against Escherichia coli BL21 (DE3) assessed as growth inhibition at 50 uM relative to control. Type of data set: functional. In outline: as §2
The subject of data set [24] is Escherichia coli. As to the kind of experiment: Antimicrobial activity against Escherichia coli harboring deltaACRB mutant assessed as growth inhibition at 50 uM relative to control. Type of data set: functional. In outline:
as §1

A short description of data set [25]: Octanol/water partition co-efficient, log P of compound. It counts as physicochemical. In outline: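 Log P(o/w) calculated in silico, not measured.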

The text below walks through data of ChEMBL document CHEMBL4732025, “Assessment of the rules related to gaining activity against Gram-negative bacteria” (RSC Med Chem, 2021).

By IC50 is commonly meant the concentration that gives 50% inhibition. For orientation: inhibition means the relative decrease from the control value, in per cent. The logP is a log measure of how a compound divides between an organic and an aqueous phase.

Turning to `Nc1nc(=O)n(C2CCCS2)cc1C#CCNS(=O)(=O)C1CC1` (stereo unspecified), the IC50 in [1] was 1 µM; in data set [3], over 500 µM; in [4], over 500 µM. In [2], the inhibition at 100 µM amounted to 6%.

Regarding `Cc1cc(-c2csc(NC(=O)[C@@H](NC(=O)OC(C)(C)C)N[C@@H](Cc3ccc(O)cc3)C(=O)O)n2)c(C)n1C`, the inhibition at 50 µM in data set [5] was determined as 13%.

As to `Cc1cc(-c2csc(NC(=O)[C@@H](NC(=O)OC(C)(C)C)N[C@H](C(=O)O)C(C)C)n2)c(C)n1C`, the inhibition at 50 µM in data set [5] came to 14%.

Turning to `CCCn1c(C)cc(-c2csc(NC(=O)c3ccco3)n2)c1C`, the IC50 in data set [1] is 91 µM; in [3], 65 µM; in data set [4] it was 57 µM; in [12], 5 µM. For the same molecule, the inhibition at 25 µM in data set [6] was 5%; in data set [7] it was 30%; in [8] it was 6%; in data set [9] it was 9%; in data set [10] it was 3%; in [11], 19%.

On to `N[C@@H](NCC(=O)O)C(=O)Nc1csc(-c2ccccc2)n1`, for which the inhibition at 100 µM in [13] stood at 15%; in [14], 6%; in data set [15], 22%; in data set [16] it was 10%; in data set [17], 5%; in data set [18], 17%. For the same molecule, the inhibition at 100 µM in data set [19] came out at 19%.

On to `CCCn1c(C)cc(-c2csc(NC(=O)c3cccs3)n2)c1C`, for which the inhibition at 50 µM in [20] was -3%; in data set [21] it was 7%; in data set [22], 4%; in data set [23] it was 19%; in [24], 7%; in [5], 33%. The IC50 in data set [1] worked out at 68 µM; in data set [3] it was 56 µM; in data set [4], 35 µM; in data set [12] it was 6 µM.

For `Cc1cc(-c2csc(NC(=O)[C@@H](N)N[C@@H](Cc3ccc(O)cc3)C(=O)O)n2)c(C)n1C`, in data set [16], the inhibition at 100 µM was determined as 38%.

For the molecule `CC(C)C[C@H](N[C@H](NC(=O)OC(C)(C)C)C(=O)Nc1csc(-c2ccccc2)n1)C(=O)O`, the inhibition at 100 µM in [16] came to 3%.

For the molecule `CC(C)(C)OC(=O)N[C@@H](NCC(=O)O)C(=O)Nc1csc(-c2ccccc2)n1`, the inhibition at 100 µM in [16] came to 34%.

As for `Cc1cc(-c2csc(NC(=O)[C@@H](N)NCC(=O)O)n2)c(C)n1C`, the inhibition at 50 µM in [20] came to 19%. The inhibition at 100 µM in data set [13] was 3%; in data set [14], 8%; in data set [15], 13%; in data set [16], 57%; in data set [17] it was 6%; in data set [19], 18%. Moreover, the logP in data set [25] came out at 0.9.

For the molecule `CCn1c(C)cc(-c2csc(NC(=O)[C@H](NCC(=O)O)NC(=O)OC(C)(C)C)n2)c1C`, in data set [5], the inhibition at 50 µM amounted to 41%.

For `Cc1cc(-c2csc(NC(=O)[C@@H](N)N[C@H](C(=O)O)C(C)C)n2)c(C)n1C`, the inhibition at 100 µM in data set [16] came out at 42%.

Turning to `CC(C)C[C@H](N[C@H](N)C(=O)Nc1csc(-c2ccccc2)n1)C(=O)O`, the inhibition at 100 µM in data set [13] came out at 18%; in [14], 11%; in data set [15], 18%; in [16], 32%; in data set [17], 11%; in data set [19] it was 30%.

`Cc1cc(-c2csc(NC(=O)[C@@H](N)N[C@@H](CC(C)C)C(=O)O)n2)c(C)n1C`: the inhibition at 100 µM worked out at 58% in data set [16] and 52% in data set [17].

For the molecule `Cc1cc(-c2csc(NC(=O)[C@H](NCC(=O)O)NC(=O)OC(C)(C)C)n2)c(C)n1C`, the inhibition at 100 µM in [16] came to 46%.

Take `CC(C)[C@H](N[C@H](N)C(=O)Nc1csc(-c2ccccc2)n1)C(=O)O`: the inhibition at 100 µM was 14% in [13]; 2% in data set [14]; 13% in data set [15]; 17% in data set [16]; 5% in [17]; 16% in data set [19].

As to `Cc1cc(-c2csc(NC(=O)[C@@H](NC(=O)OC(C)(C)C)N[C@@H](CC(C)C)C(=O)O)n2)c(C)n1C`, the inhibition at 50 µM in data set [5] stood at 8%.

On to `CC(C)[C@H](N[C@H](NC(=O)OC(C)(C)C)C(=O)Nc1csc(-c2ccccc2)n1)C(=O)O`, for which the inhibition at 100 µM in data set [16] came to 21%.

As for `CCn1c(C)cc(-c2csc(NC(=O)[C@@H](N)NCC(=O)O)n2)c1C`, the inhibition at 100 µM in data set [13] stood at 20%; in data set [14] it was 65%; in data set [15], 13%; in [16], 55%; in [18], 23%; in data set [19], 16%. Further, in data set [21], the inhibition at 50 µM turned out to be 14%. The same molecule came in with a log partition coefficient (logP) in data set [25] of 1.4.
